Screening data from PubChem.
Only some compounds are listed: those with a hit (about 4.3% of all), similar ones and a draw of the others.
m5-HT2A agonist: mouse HTR2A agonism via beta-arrestin recruitment. AID 624169. activation, % at 7.6 µM. P35363. 360,000 tested, 0.66% active. CHO-K1 mHTR2A beta-arrestin complementation, luminescence; percent of 30 µM serotonin response;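 active = activation above a run cutoff, the mean activation of all tested compounds plus 3 SD, cut at about 14% in these data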
Target sequence (P35363 whole entry, looked up): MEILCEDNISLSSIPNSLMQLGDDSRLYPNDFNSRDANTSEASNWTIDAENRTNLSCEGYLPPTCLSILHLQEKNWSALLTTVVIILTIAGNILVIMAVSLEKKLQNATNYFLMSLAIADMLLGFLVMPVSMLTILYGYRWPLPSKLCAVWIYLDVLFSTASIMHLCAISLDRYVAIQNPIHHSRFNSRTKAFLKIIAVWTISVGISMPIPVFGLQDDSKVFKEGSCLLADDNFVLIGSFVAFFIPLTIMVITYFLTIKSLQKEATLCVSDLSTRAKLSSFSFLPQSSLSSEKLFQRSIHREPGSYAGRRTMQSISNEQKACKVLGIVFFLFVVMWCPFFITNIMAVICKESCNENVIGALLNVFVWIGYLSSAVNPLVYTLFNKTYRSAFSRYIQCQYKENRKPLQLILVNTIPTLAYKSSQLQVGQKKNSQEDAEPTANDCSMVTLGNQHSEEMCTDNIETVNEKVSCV
TAAR1 antagonist: antagonists of human TAAR1. inhibition, % at 3 µM. CHO RD-HGA16 TAAR1, Fluo-8 calcium fluorescence, antagonist. 360,000 tested, 1.5% active. Q96RJ0;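 active = inhibition above a per-plate cutoff, the mean inhibition of test compounds on that plate plus 3 SD, cut at about 49% in these data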
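Test system: hTAAR1-expressing CHO RD-HGA16 cells, Gα16-coupled; Probe or stimulus: EC80 β-phenethylamine stimulus; Compound dosing: single nominal final test compound concentration of 3 µM; Timing: 140 s kinetic read after compound, 140 s after agonist; Signal: Fluo-8 calcium-sensitive fluorescence; Measure: % inhibition of agonist calcium response; Controls: DMSO and EC80 PEA controls.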
TAAR1 ag: human TAAR1 agonism | Q96RJ0 | CHO RD-HGA16 TAAR1, Fluo-8 calcium fluorescence; vehicle wells 0%, saturating PEA agonist 100% | activation, % at 3 µM | 360,000 tested, 0.99% active;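 active = activation above the mean activation of all test compounds in the run plus 3 SD, cut at about 38% in these data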
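Benchmarks: low control DMSO, high control PEA (EC100); System: CHO RD-HGA16 cells carrying human TAAR1 plus Gα16; Detection: Fluo-8 fluorescence, 5 s baseline then 140 s kinetic read; Schedule: 17-24 h plating, Fluo-8 75 min 37 °C, 30 min RT; Read-out basis: % activation from peak over basal fluorescence ratio, DMSO-to-PEA scaled.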
MC4R ag barr: agonists of human melanocortin 4 receptor (MC4R) beta-arrestin; U2OS MC4R beta-arrestin complementation, luminescence; percent of melanotan II response, DMSO zero; activation, % at 8.9 µM; 360,000 tested, 0.98% active; AID 540308;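 active = activation above a per-plate cutoff, the mean activation of sample wells on that plate plus 3 SD, cut at about 8% in these data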
B2AR ag: agonists of human beta-2 adrenergic receptor inducing internalization | Am2.2-beta2AR cells, FAP receptor internalization, flow cytometry | response, % (no concentration beside the values) | 340,000 tested, 0.43% active | AID 504454;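 active = response above a set limit, near 3 SD of response in nonfluorescent compounds, cut at about 42% in these data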
MC4R antag cAMP: antagonists of human melanocortin 4 receptor (MC4R) | inhibition, % at 6.5 µM | AID 540295 | MC4R-expressing cells, MTII-stimulated cAMP, LANCE TR-FRET | 360,000 tested, 0.48% active | P32245;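 active = inhibition above its plate's cutoff, the mean of tested wells on that plate plus 3 SD, cut at about 29% in these data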
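Material: human MC4R-expressing U2OS cells. Probe or stimulus: Melanotan II challenge. Dosing: 6.5 µM single dose. Times: 30-min compound, 1-h challenge, 1-h detection, room temperature. Technique: TR-FRET with Eu-cAMP and labeled anti-cAMP, 671 nm. Replication: singlicate.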
MOR ag counter: activates human mu opioid receptor in HTR2A counterscreen. AID 624380. U2OS OPRM1 beta-arrestin PathHunter, luminescence; DMSO 0%, DAMGO 9.3 µM 100%. activation, % at 9.3 µM. 2,300 tested, 5.3% active. shares compounds with m5-HT2A agonist;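 active = mean activation above the mean of DMSO-only wells plus 3 SD, cut at about 0.5% in these data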
m5-HT2A ag conf: mouse HTR2A agonism confirmed; shares compounds with m5-HT2A agonist; CHO-K1 PathHunter beta-arrestin recruitment, luminescence; DMSO 0%, 30 µM serotonin 100%; activation, % at 7.6 µM; 2,300 tested, 19% active; AID 624381;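 active = mean activation across triplicates above the hit threshold derived in the original primary screen, cut at about 15% in these data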
Numbers stand for hits; n = inactive; x = no result shown.

SMILES | m5-HT2A agonist | TAAR1 antagonist | TAAR1 ag | MC4R ag barr | B2AR ag | MC4R antag cAMP | MOR ag counter | m5-HT2A ag conf
COc1ccc(NS(=O)(=O)c2ccc(C)c(C(=O)NCC(c3ccco3)N(C)C)c2)cc1 (configuration not stated) | 15.6 | n | n | n | n | n | n | n
C=CCn1c(SCC(=O)NCC2CCCO2)nc2sc(CC)cc2c1=O (configuration not stated) | 17 | n | n | n | n | n | n | n
O=c1oc(CCO)cc2ccc(C#Cc3ccsc3)cc12 | n | n | n | n | n | n | x | x
C=C(C)COc1ccc(-c2nc(N)nc(C)c2-c2ccc(OC)cc2)c(O)c1 | 18 | n | n | n | n | n | n | n
O=C(COc1ccc(Br)cc1)Nc1ccc(C(=O)Nc2ccccc2C(=O)O)cc1 | 18 | n | n | n | n | n | n | n
Cc1ccccc1N1CC(C(=O)N2CCc3ccccc32)CC1=O (configuration not stated) | 17.3 | n | n | n | n | n | n | n
CCCCn1c(N)c(N(CCOC)C(=O)c2ccc(-c3ccc(C(C)=O)cc3)o2)c(=O)[nH]c1=O | 15 | n | n | n | n | n | n | n
CCCCN(C(=O)c1cccc(S(=O)(=O)N2CCN(C)CC2)c1)c1c(N)n(CCC)c(=O)[nH]c1=O | 16 | n | n | n | n | n | n | n
Cc1ccc(C)c(C(=O)CCC(=O)Nc2cccnc2)c1 | 15.1 | n | n | n | n | n | n | n
CCOc1ccc(CCNC(=O)/C=C/c2ccco2)cc1OCC | 18.7 | n | n | n | n | n | n | n
CCCCCCOC(=O)C[N+](C)(C)CCOC1CC2CCC1(C)C2(C)C (configuration not stated) | n | n | n | n | n | n | x | x
Cc1cccc(-c2nnc(SCC(=O)Nc3cc(C)on3)n2C)c1 | 17.8 | n | n | n | n | n | n | n
COc1ccc2[nH]c3c(c2c1)CNCC3 | n | n | n | n | x | n | x | x
COC(=O)Cc1nnn2c1[C@H](C)[C@H](c1ccccc1Br)OC[C@H](C)C2 | x | n | n | x | x | x | x | x
CCCN1CCCCC(NC(=O)COCc2ccccc2)C1=O (configuration not stated) | x | n | n | x | x | x | x | x
C(=N\NC1=Nc2cccc3cccc1c23)/c1ccccn1 | n | n | n | n | n | n | x | x
CNS(=O)(=O)c1cccc(C(=O)OCc2cc(=O)oc3c(C)c(O)ccc23)c1 | n | n | n | n | n | n | x | x
Cc1ccc(-c2cc(-c3ccccc3)nc(Cl)n2)cc1 | n | n | n | n | n | n | x | x
COc1cccc(-c2cnc(C(O)c3cc(C)c(OC)c(C)c3)[nH]2)c1 (configuration not stated) | n | n | n | n | x | n | x | x
Cn1c(=O)n(C)c2cc(/C=C3/SC(=O)N(CC(=O)N4CCOCC4)C3=O)ccc21 | 17 | n | n | n | n | n | n | n
C=CCn1c(=N)c(C(=O)NCCCOC)cc2c(=O)n3cccc(C)c3nc21 | n | n | n | n | n | n | x | x
O=C(CN1C(=O)NC2(CCCC2)C1=O)NCc1ccc(Cl)cc1 | 19.3 | n | n | n | n | n | n | n
CC(=O)N(C)C[C@@H]1Oc2cc(Br)ccc2S(=O)(=O)N([C@H](C)CO)C[C@@H]1C | x | n | n | x | x | x | x | x
C[C@H](CO)N1C[C@H](C)[C@@H](CN(C)Cc2cccc3c2OCCCO3)OCc2cnnn2CCCC1=O | 19.0 | n | n | n | x | n | n | n
C[C@H]1Cn2cnc(C(=O)N3CCN(c4ccccc4)CC3)c2C(=O)N1 | x | n | n | x | x | x | x | x
SMILES | m5-HT2A agonist | TAAR1 antagonist | TAAR1 ag | MC4R ag barr | B2AR ag | MC4R antag cAMP | MOR ag counter | m5-HT2A ag conf
O=C(c1cccnc1)N1CCN(S(=O)(=O)c2ccc(F)cc2)CC1 | n | n | n | n | n | n | x | x
COc1ccc(-n2ncc3c(=O)n(CC(=O)N(C(C)C)C(C)C)cnc32)cc1 | 37 | n | n | n | n | n | n | n
COc1ccc(Cl)cc1CC1(C)C(=O)Nc2ccc(-c3ccccc3OC)cc21 (configuration not stated) | 21 | n | n | n | x | n | n | 17
CCOC(=O)c1ccc(NC(=O)c2ccc3c(c2)C(=O)N(Cc2cccnc2)C3=O)cc1 | n | n | n | n | n | n | x | x
CCn1cc(CNC(=O)c2cc(COc3ccc(F)cc3F)on2)cn1 | n | n | n | n | n | n | x | x
OCCN1CCN(c2ncnc3c2ncn3[C@H]2CN(Cc3ccncc3)C[C@@H](CO)O2)CC1 | n | n | n | n | x | n | x | x
CNc1cncc(-c2cccc(NS(C)(=O)=O)c2)n1 | n | n | n | n | x | n | x | x
Cc1cc2c(nc1C)CCCN2S(=O)(=O)c1ccc(C(F)(F)F)cc1 | x | n | n | x | x | x | x | x
CCCCCCCC(=O)OCC(O)CO (configuration not stated) | n | n | n | n | n | n | x | x
Cc1nc2cc(Oc3nc(NCCN(C)C)nc4ccsc34)ccc2s1 | 34 | n | n | n | x | n | n | n
Cc1cc(C)c2cc(CN(CCN3CCCC3)C(=O)Nc3ccc(F)cc3)c(=O)[nH]c2c1 | 20 | n | n | n | n | n | n | n
O=C(C1CCC(CNc2c(N3CCCCC3)c(=O)c2=O)CC1)N1CCCCC1 (configuration not stated) | 19 | n | n | n | n | n | n | n
Cc1c(C)c2c(OCC(=O)O)cc3c(c2oc1=O)CCC(C)(C)O3 | n | n | n | n | n | n | x | x
O=c1c2ccccc2nc(-c2ccc([N+](=O)[O-])cc2)n1O | 16 | n | n | n | n | n | n | n
Cc1ccc2c(c1)[C@H]1[C@H](CO2)[C@H](c2ccccc2)[C@]2(C)C(=O)N(CC3CCCO3)CC(=O)N12 (some centres not stated) | 18 | n | n | n | n | n | n | n
CCCCn1cnc2c(SCc3ccccc3F)nc(N)nc21 | n | n | n | n | n | n | x | x
CCOC(=O)C1=C(N)Oc2cc(O)ccc2C1c1ccc(C)cc1 (configuration not stated) | 31 | n | n | n | n | n | 1.1 | n
Clc1ccc(CN2CCN(c3ncccn3)CC2)cc1Cl | 27 | n | n | n | n | n | n | 112
C=CCn1c(=N)n(CC(O)c2ccco2)c2ccccc21 (configuration not stated) | 15 | n | n | n | n | n | n | n
O=C(Nc1ccc(F)cc1)c1cccc2c1C(=O)N(CC1CCCO1)C2 (configuration not stated) | n | n | n | n | n | n | x | x
O=C(C(=O)N(C1CCCCC1)C1CCCCC1)c1ccccc1 | n | n | n | x | x | x | x | x
